This passage reports survival and Activity results from ChEMBL document CHEMBL4038305, “Benzoxaborole Antimalarial Agents. Part 5. Lead Optimization of Novel Amide Pyrazinyloxy Benzoxaboroles and Identification of a Preclinical Candidate” (J Med Chem, 2017).

Series [1] deals with Plasmodium berghei. Description: Antimalarial activity against Plasmodium berghei infected in Swiss Webster mouse assessed as mouse survival rate at 1 mg/kg administered once daily via oral gavage for 4 consecutive days beginning 1 hr after infection measured on day 4 post infection relative to control. The format is functional. A digest of the protocol: (§1)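 Mice given an intraperitoneal injection of P. berghei-infected erythrocytes taken from a previously infected animal. Oral dosing once daily for 4 consecutive days, starting 1 h after infection. Vehicle: polyethylene glycol 300/propylene glycol/water (weight ratio 55/25/20). Percent survival recorded daily from day 4 to day 20. Chloroquine 30 mg/kg and vehicle-only groups served as controls.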

The test system of series [2] is Plasmodium berghei. Description: Antimalarial activity against Plasmodium berghei infected in Swiss Webster mouse assessed as mouse survival rate at 1 mg/kg administered once daily via oral gavage for 4 consecutive days beginning 1 hr after infection measured on day 8 post infection relative to control. The class given is functional. A digest of the protocol: as §1

Series [3] concerns Plasmodium berghei. Put plainly: Antimalarial activity against Plasmodium berghei infected in Swiss Webster mouse assessed as mouse survival rate at 3.7 mg/kg administered once daily via oral gavage for 4 consecutive days beginning 1 hr after infection measured on day 8 post infection relative to control. The format is functional. A digest of the protocol:
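P. berghei-infected erythrocytes taken from a previously infected mouse were injected intraperitoneally. Oral dosing, once daily for 4 consecutive days, began 1 h after infection, in polyethylene glycol 300/propylene glycol/water (55/25/20 by weight). Chloroquine at 30 mg/kg was the positive control, with a vehicle-only group. Percent survival was recorded daily from day 4 to day 20.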

The test system of series [4] is Salmonella typhimurium. Put plainly: Genotoxicity in Salmonella typhimurium TA98 assessed as number of revertants per plate at 1.5 ug/plate in absence of rat liver S9 fraction by Ames test (reference value: 14 +/- 6). The class given is toxicity. To be noted: salmonella enterica subsp. enterica serovar typhimurium.
The test system of series [5] is Salmonella typhimurium. Put plainly: Genotoxicity in Salmonella typhimurium TA1537 assessed as number of revertants per plate at 1.5 ug/plate in absence of rat liver S9 fraction by Ames test (reference value: 19 +/- 9). The class given is toxicity. The settings on record: salmonella enterica subsp. enterica serovar typhimurium.
The subject of series [6] is Salmonella typhimurium. Description: Genotoxicity in Salmonella typhimurium TA1537 assessed as number of revertants per plate at 5 ug/plate in presence of rat liver S9 fraction by Ames test (reference value: 11 +/- 4). The class given is toxicity. To be noted: salmonella enterica subsp. enterica serovar typhimurium.
In series [7] the test system is Salmonella typhimurium. Description: Genotoxicity in Salmonella typhimurium TA1537 assessed as number of revertants per plate at 15 ug/plate in presence of rat liver S9 fraction by Ames test (reference value: 11 +/- 4). To be noted: salmonella enterica subsp. enterica serovar typhimurium. The format is toxicity.
The test system of another series is Lymphocyte. Put plainly: Genotoxicity in human lymphocytes assessed as replication index at 160 ug/mL after 3 hrs in absence of rat liver S9 fraction by micronucleus assay relative to control. The class given is toxicity, cell-based. The essentials: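 Human lymphocytes exposed for 3 h with or without rat liver S9, or 28 h without S9, with 1% DMSO as vehicle control. Replication index = (binucleated + 2 × multinucleated cells)/total cells. Cytotoxicity (%) = 100 − (RI treated/RI vehicle) × 100.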

The test system of series [8] is Escherichia coli. Description: Genotoxicity in Escherichia coli WP2uvrA assessed as number of revertants per plate at 50 ug/plate in absence of rat liver S9 fraction by Ames test (reference value: 45 +/- 9). The format is toxicity.
Series [9] has as its system Escherichia coli. Put plainly: Genotoxicity in Escherichia coli WP2uvrA assessed as number of revertants per plate at 1500 ug/plate in presence of rat liver S9 fraction by Ames test (reference value: 42 +/- 6). The format is toxicity.

With `Cc1c(Oc2cnc(C(=O)NC(C)CO)cn2)ccc2c1B(O)OC2` (stereo not given), the survival at 1 mg/kg was 100% in the series with Plasmodium berghei [1] and 0% in the series on Plasmodium berghei [2].
`Cc1c(Oc2cnc(C(=O)N3CC(C)(O)C3)cn2)ccc2c1B(O)OC2`: in the series with Plasmodium berghei [3], the survival at 3.7 mg/kg amounted to 0%. Also, the Activity in the series on Salmonella typhimurium [4] amounted to 15; in the series on Salmonella typhimurium [5], 15; in the series with Salmonella typhimurium [6], 22; in the series on Salmonella typhimurium [7], 9; in the series on Lymphocyte, 2%; with Escherichia coli [8] it was 35. For the same molecule, the Activity in the series on Escherichia coli [9] turned out to be 26.
